The source made the active and inactive calls. The calls are words filed in the database; no cut-off is given here. Bounds are passed on as bounds.

One test has as its system NCI-H460. Nature of the test: Cytotoxicity against human NCI-H460 cells after 48 hrs by MTT assay. The conditions noted are these: NCI-H460, 48 h. It is filed as functional, cell-based. An outline of the steps: (§1)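 Cells kept in RPMI-1640 with 10% FBS, seeded at 1.0 × 10^ cells per well and exposed to graded compound for 48 h at 37 °C in 5% CO2. MTT (5 mg/mL solution) was then added for 4 h, formazan dissolved in DMSO, and OD read at 570 nm. Tests were run in triplicate, and IC50 was derived from mean OD versus concentration curves.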
In general terms: Formazan colour is commonly taken as a measure of viable cells.

The test system of a further test is HL-60. Nature of the test: Cytotoxicity against human HL60 cells after 48 hrs by MTT assay. The following applies: HL-60, 48 h. It is filed as functional, cell-based. In a few lines: as §1
The target in test [1] is Nucleic Acid. Kind of test: Binding affinity to G-quadruplex DNA Pu27 assessed as inhibition of hybridization with complementary strand after 3 mins by PCR-stop assay. It is filed as nucleic-acid assay. An outline of the steps:
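Taq polymerase-stop on Pu27 with its complementary strand, each oligomer 10 μM, in 1× PCR buffer with 0.16 mM dNTP, 2.5 U Taq and graded compound. Cycling was 94 °C 3 min, then 30 cycles of 94 °C 30 s, […] 30 s, 72 °C 30 s. Products were run on 15% nondenaturing PAGE in TBE and silver stained. IC50 was taken for inhibition of amplification.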

In test [2] the test system is Nucleic Acid. Kind of test: Binding affinity to biotinylated-telomeric G-quadruplex DNA HTG21 at 20 uM by SPR assay. It is filed as nucleic-acid assay. On the technique in general: SPR reads the build-up and loss of mass on a sensor chip optically.
Test [3] deals with Nucleic Acid. Nature of the test: Binding affinity to biotinylated-c-myc G-quadruplex DNA FPu18T at 20 uM by SPR assay. It is filed as nucleic-acid assay.
Test [4] relates to Nucleic Acid. Kind of test: Binding affinity to biotinylated-duplex DNA at 20 uM by SPR assay. Format: nucleic-acid assay.
For test [5], the system named is Nucleic Acid. Nature of the test: Binding affinity to c-myc G-quadruplex DNA FPu18T assessed as change in melting temperature at 1 uM by FRET-melting assay in presence of excess duplex oligomer ds26. Format: nucleic-acid assay. In a few lines: (§2)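 FRET melting of FAM/TAMRA-labelled oligonucleotides (FPu18T, F21T or duplex F10T), each 0.2 μM, with compound 1.0 μM in 10 mM Tris-HCl pH 7.2 containing KCl. For competition, excess ds26 duplex (3 or 10 μM) was added.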

Test [6] has as its system Nucleic Acid. Kind of test: Binding affinity to duplex DNA F10T assessed as change in melting temperature at 1 uM by FRET-melting assay. It is filed as nucleic-acid assay. In a few lines: as §2
The test system of test [7] is Nucleic Acid. Nature of the test: Binding affinity to human telomeric G-quadruplex DNA F21T assessed as change in melting temperature at 1 uM by FRET-melting assay. It is filed as nucleic-acid assay. In a few lines:
as §2

In test [8] the test system is Nucleic Acid. Kind of test: Binding affinity to c-myc G-quadruplex DNA FPu18T assessed as change in melting temperature at 1 uM by FRET-melting assay. Format: nucleic-acid assay. In a few lines:
as §2

Another test has as its system ECV-304. Kind of test: Cytotoxicity against human ECV304 cells after 48 hrs by MTT assay. Format: cell-based. The conditions noted are these: ECV-304, 48 h. An outline of the steps:
as §1

The subject of another test is HepG2. Nature of the test: Cytotoxicity against human HepG2 cells after 48 hrs by MTT assay. The conditions noted are these: HepG2, 48 h. It is filed as functional, cell-based. An outline of the steps:
as §1

Test [9] has as its system Nucleic Acid. Nature of the test: Binding affinity to c-myc G-quadruplex DNA FPu18T assessed as conformational changes at 25 uM by CD spectrophotometric analysis in absence of K+ ions. It is filed as nucleic-acid assay. In a few lines:
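CD spectra of Pu18 (5 μM) with ligand at 25 μM in 10 mM Tris-HCl pH 7.2 with no KCl. Samples were annealed from 95 °C and held at 4 °C for ≥6 h. Spectra were recorded over 220–450 nm with 1 nm bandwidth, averaging two scans.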

Test [10] has as its system Nucleic Acid. Kind of test: Binding affinity to c-myc G-quadruplex DNA FPu18T assessed as change in CD spectra at 25 uM by CD spectrophotometric analysis in presence of 100 mM K+ ions. Format: nucleic-acid assay. An outline of the steps: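 CD spectra of Pu18 (5 μM) with ligand at 25 μM in 10 mM Tris-HCl pH 7.2 plus 100 mM KCl. Samples were heated to 95 °C, slowly cooled and held at 4 °C for ≥6 h. Spectra were recorded over 220–450 nm with 1 nm bandwidth and 0.5 s per point, averaging two scans.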

Test [11] addresses Nucleic Acid. Kind of test: Binding affinity to biotinylated-telomeric G-quadruplex DNA HTG21 by SPR assay. Format: nucleic-acid assay. In a few lines: (§3)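 SPR with biotinylated DNA captured to about 1000 RU in flow cells 1 and 2, the third left blank as reference. Running buffer was 50 mM Tris-HCl pH 7.2, 100 mM KCl. Ligand at 0.3125–10 μM was injected for 150 s association and 300 s dissociation at 25 °C, with 1 M NaCl regeneration. Blank-subtracted sensorgrams were fitted with a Langmuir kinetic model.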

Test [12] has as its target Nucleic Acid. Nature of the test: Binding affinity to biotinylated-c-myc G-quadruplex DNA FPu18T by SPR assay. It is filed as nucleic-acid assay. In a few lines:
as §3

Another test relates to CA46. Nature of the test: Decrease in c-myc expression in promoter element P1 and P2-deficient human CA46 cells by RT-PCR analysis. Format: functional, cell-based. An outline of the steps:
(§4)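 Ramos or CA46 cells were seeded at 100,000 per well and treated for 4 days with 1, 2.5, 5 or 10 μM compound or DMSO. Total RNA was extracted in Redzol and reverse-transcribed with oligo dT18 at 42 °C for 1 h. c-myc (91 bp) and β-actin (541 bp) were PCR-amplified and run on 1% agarose. Densitometry values were normalized to β-actin.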

Test [13] concerns Ramos. Nature of the test: Suppression of c-myc mRNA level in human Ramos cells expressing NHE III1 at 10 uM by RT-PCR analysis. Format: functional, cell-based. In a few lines:
as §4

Test [14] deals with Ramos. Nature of the test: Decrease in c-myc expression in human Ramos cells expressing NHE III1 at 2.5 uM by RT-PCR analysis. Format: functional, cell-based. An outline of the steps:
as §4

For test [15], the system named is Nucleic Acid. Kind of test: Selectivity ratio of Kd for biotinylated-telomeric G-quadruplex DNA HTG21 to Kd for biotinylated-c-myc G-quadruplex DNA FPu18T. It is filed as nucleic-acid assay. An outline of the steps: as §3

As a reminder, the IC50 is the concentration that gives 50% inhibition. One may read the ΔTm as the change in melting temperature against a reference sample. `O=C(CN1CCOCC1)Nc1cc(-n2cccn2)c2[nH]c3c(-n4cccn4)cc(NC(=O)CN4CCOCC4)cc3c2c1`: the IC50 in the test on NCI-H460 is 3900 nM; in the test on HL-60, 3900 nM; on Nucleic Acid [1] it was above 20 µM; in the test with ECV-304, 29.3 µM; with HepG2 it was 6.1 µM. Also, the result in the test with Nucleic Acid [2], in the test on Nucleic Acid [3] and with Nucleic Acid [4] was inactive. In addition, the result in the test with Nucleic Acid [5] was Active. Further, the ΔTm with Nucleic Acid [6] was found to be 0.2 °C; in the test with Nucleic Acid [7], 1.2 °C; in the test on Nucleic Acid [8], 4.4 °C.

Usually Kd stands for the equilibrium constant for the complex coming apart. Higher therefore signals lower affinity. As for `O=C(CCN1CCCCC1)Nc1cc(-n2cccn2)c2[nH]c3c(-n4cccn4)cc(NC(=O)CCN4CCCCC4)cc3c2c1`, the IC50 in the test on NCI-H460 was 2700 nM; in the test on HL-60, 1200 nM; at Nucleic Acid [1], 4.9 µM; with ECV-304, 25 µM; in the test on HepG2, 5.1 µM. Besides, the result with Nucleic Acid [9], in the test with Nucleic Acid [10], with Nucleic Acid [5], in the test on Ramos [13] and in the test on Ramos [14] was Active. In addition, the outcome in the test on Nucleic Acid [4] and with CA46 was inactive. The Kd on Nucleic Acid [11] amounted to 1880 nM; on Nucleic Acid [12] it was 135 nM. Also, the ΔTm was 0.3 °C in the test on Nucleic Acid [6], 9.7 °C in the test with Nucleic Acid [7] and 12.1 °C in the test with Nucleic Acid [8].

Consider `CCN(CC)CCC(=O)Nc1cc(-n2cccn2)c2[nH]c3c(-n4cccn4)cc(NC(=O)CCN(CC)CC)cc3c2c1`, for which the IC50 in the test on NCI-H460 stood at 2600 nM; with HL-60 it was 1900 nM; on Nucleic Acid [1], 6.3 µM; in the test with ECV-304, 23.3 µM; in the test with HepG2 it was 2.7 µM. Besides, the result in the test with Nucleic Acid [10] and with Nucleic Acid [5] was Active. Moreover, the outcome in the test on Nucleic Acid [4] was inactive. Also, the Kd on Nucleic Acid [11] is 2590 nM; on Nucleic Acid [12], 233 nM. Besides, the ΔTm in the test on Nucleic Acid [6] was determined as 0.3 °C; in the test on Nucleic Acid [7], 11.9 °C; in the test with Nucleic Acid [8], 18.1 °C.

With `O=C(CN1CCCCC1)Nc1cc(-n2cccn2)c2[nH]c3c(-n4cccn4)cc(NC(=O)CN4CCCCC4)cc3c2c1`, the IC50 in the test with NCI-H460 was 3300 nM; in the test on HL-60 it was 2400 nM; on Nucleic Acid [1], above 20 µM; in the test on ECV-304, 27.3 µM; in the test on HepG2, 5.6 µM. The result with Nucleic Acid [4] was inactive. Moreover, the Kd on Nucleic Acid [11] amounted to 8070 nM; at Nucleic Acid [12], 1460 nM. Also, in the test with Nucleic Acid [5], the result was Active. The ΔTm stood at 0.1 °C in the test on Nucleic Acid [6], 4 °C in the test with Nucleic Acid [7] and 5.5 °C with Nucleic Acid [8].

On to `O=C(CCN1CCOCC1)Nc1cc(-n2cccn2)c2[nH]c3c(-n4cccn4)cc(NC(=O)CCN4CCOCC4)cc3c2c1`, for which the IC50 with NCI-H460 is 2800 nM; in the test with HL-60 it was 1700 nM; on Nucleic Acid [1], above 20 µM; with ECV-304 it was 26.2 µM; in the test on HepG2, 6.9 µM. Further, the outcome in the test with Nucleic Acid [2], in the test on Nucleic Acid [3] and in the test on Nucleic Acid [4] was inactive. Besides, in the test on Nucleic Acid [5], the outcome was Active. Further, the ΔTm in the test on Nucleic Acid [6] was determined as 0.3 °C; in the test with Nucleic Acid [7], 4.2 °C; with Nucleic Acid [8], 7.3 °C.

As for `O=C(CCN1CCCC1)Nc1cc(-n2cccn2)c2[nH]c3c(-n4cccn4)cc(NC(=O)CCN4CCCC4)cc3c2c1`, the IC50 was 3500 nM in the test on NCI-H460; 2200 nM with HL-60; 3.6 µM on Nucleic Acid [1]; 25.2 µM in the test on ECV-304; 4.2 µM with HepG2. Further, the outcome in the test with Nucleic Acid [10] and with Nucleic Acid [5] was Active. In addition, the Ratio in the test with Nucleic Acid [15] was above 20. Also, the outcome in the test with Nucleic Acid [4] was inactive. Further, the figures for the dissociation constant (Kd) at Nucleic Acid [11] and on Nucleic Acid [12] were 2640 nM and 131 nM, respectively. The thermal shift (ΔTm) turned out to be 0.5 °C in the test on Nucleic Acid [6], 10.7 °C in the test with Nucleic Acid [7] and 15.1 °C in the test with Nucleic Acid [8].

Take `O=C(CN1CCCC1)Nc1cc(-n2cccn2)c2[nH]c3c(-n4cccn4)cc(NC(=O)CN4CCCC4)cc3c2c1`: the IC50 was determined as 2700 nM in the test with NCI-H460; 1900 nM with HL-60; 5.2 µM at Nucleic Acid [1]; 22.2 µM with ECV-304; 2.7 µM in the test on HepG2. Besides, the outcome with Nucleic Acid [4] was inactive. Moreover, the Kd at Nucleic Acid [11] was found to be 2970 nM; at Nucleic Acid [12] it was 694 nM. Besides, in the test with Nucleic Acid [5], the result was Active. The thermal shift (ΔTm) in the test on Nucleic Acid [6] came out at 0.3 °C; in the test on Nucleic Acid [7] it was 6.3 °C; in the test with Nucleic Acid [8], 9.3 °C.

With `CCN(CC)CC(=O)Nc1cc(-n2cccn2)c2[nH]c3c(-n4cccn4)cc(NC(=O)CN(CC)CC)cc3c2c1`, the IC50 in the test with NCI-H460 was 2500 nM; in the test with HL-60 it was 2000 nM; at Nucleic Acid [1] it was above 20 µM; in the test on ECV-304, 22.8 µM; in the test with HepG2, 3 µM. Also, the outcome in the test with Nucleic Acid [4] was inactive. In addition, the Kd at Nucleic Acid [11] amounted to 6860 nM; at Nucleic Acid [12], 2030 nM. Also, the result in the test with Nucleic Acid [5] was Active. The values for the ΔTm in the test on Nucleic Acid [6], in the test on Nucleic Acid [7] and with Nucleic Acid [8] were 0.6 °C, 3.6 °C and 7.4 °C, respectively.

Values taken from ChEMBL document CHEMBL2029283, “Disubstituted 1,8-dipyrazolcarbazole derivatives as a new type of c-myc G-quadruplex binding ligands” (Bioorg Med Chem, 2012).
